TMEM16A inh: TMEM16A chloride channel inhibitors, primary screen, cell-based, HTS; HEK293 TMEM16A/YFP iodide influx fluorescence, ionomycin; normalized B-score (activity score, 25-100; higher = stronger inhibition) at 10 µM; actives 1.2% (n = 310,000);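 active = ratio plate-corrected score three or more library SD toward inhibition, starting fluorescence score within five deviations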;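 note: score derived from kinetic fluorescence span divided by baseline fluorescence per well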
Target sequence (Q8BHY3 whole entry, looked up): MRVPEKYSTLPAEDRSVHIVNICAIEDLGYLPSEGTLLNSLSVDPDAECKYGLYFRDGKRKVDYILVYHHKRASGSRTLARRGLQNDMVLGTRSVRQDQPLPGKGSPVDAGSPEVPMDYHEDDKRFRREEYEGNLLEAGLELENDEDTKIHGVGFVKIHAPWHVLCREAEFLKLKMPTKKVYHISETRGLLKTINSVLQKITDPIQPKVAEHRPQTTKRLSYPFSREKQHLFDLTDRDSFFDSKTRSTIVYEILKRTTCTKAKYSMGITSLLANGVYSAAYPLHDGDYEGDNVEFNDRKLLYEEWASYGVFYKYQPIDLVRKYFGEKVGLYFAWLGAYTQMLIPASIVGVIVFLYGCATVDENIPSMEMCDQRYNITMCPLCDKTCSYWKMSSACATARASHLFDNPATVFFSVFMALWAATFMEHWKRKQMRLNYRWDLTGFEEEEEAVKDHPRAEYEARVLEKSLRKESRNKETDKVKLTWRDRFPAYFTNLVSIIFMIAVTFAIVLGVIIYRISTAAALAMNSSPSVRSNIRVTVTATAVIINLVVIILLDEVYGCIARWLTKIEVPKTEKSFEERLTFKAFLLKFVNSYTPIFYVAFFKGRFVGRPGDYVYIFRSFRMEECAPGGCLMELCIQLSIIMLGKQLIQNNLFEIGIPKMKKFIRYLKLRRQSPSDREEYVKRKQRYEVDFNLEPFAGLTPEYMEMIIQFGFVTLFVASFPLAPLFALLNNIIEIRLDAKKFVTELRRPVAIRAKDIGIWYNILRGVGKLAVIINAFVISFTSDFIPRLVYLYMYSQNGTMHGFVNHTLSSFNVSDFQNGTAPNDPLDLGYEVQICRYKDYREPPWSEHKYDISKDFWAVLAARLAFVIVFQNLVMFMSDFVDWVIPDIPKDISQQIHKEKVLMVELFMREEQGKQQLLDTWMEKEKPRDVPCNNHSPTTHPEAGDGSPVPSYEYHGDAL
MC4R barr agon: MC4R agonists recruiting beta-arrestin, primary screen, cell-based, luminescence, agonist arm of biased-ligand search. U2OS MC4R beta-arrestin complementation; percent of melanotan II response, DMSO zero. activation, % at 8.9 µM. actives 0.98% (n = 360,000). AID 540308, 2011;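 active = activation above a per-plate cutoff, the mean activation of sample wells on that plate plus 3 SD, cut at about 8% in these data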
Beta cell apopt: inhibitors of cytokine-induced beta cell apoptosis, primary screen, luminescence. INS-1E cytokine-induced death, ATP luminescence, 48 h; percent of positive-control rescue, neutral wells zero. protection from apoptosis, % (concentration not given with the values). actives 0.8% (n = 300,000);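 active = Every replicate reaches about 75%, or at least half do and their mean reaches it too, limit read from the data; inconclusive = At least half of replicates reach the limit but their mean does not; inactive = Under half of replicates reach the limit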;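 note: higher means more ATP so stronger rescue from cytokine killing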
ANO1 activ: TMEM16A chloride channel activators or potentiators, primary screen, cell-based, HTS. HEK293 TMEM16A/YFP-H148Q/I152L, iodide quench fluorescence; active compounds read low. B-score at 10 µM. actives 0.3% (n = 340,000);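 active = fluorescence-ratio B-score plate-corrected deviation score at least 3 library SD below zero, with starting fluorescence score within 5 deviations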;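 note: channel opened by trigger with iodide after compound preincubation; score built on the fluorescence ratio of max minus min over baseline; more negative score means more quench and so TMEM16A activation or potentiation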
MC4R antag cAMP: MC4R antagonists of cAMP signaling, primary screen, cell-based, TR-FRET, antagonist arm of biased-ligand search. inhibition, % at 6.5 µM. MC4R-expressing cells, MTII-stimulated cAMP, LANCE TR-FRET. AID 540295, 2011. actives 0.48% (n = 360,000);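 active = inhibition above its plate's cutoff, the mean of tested wells on that plate plus 3 SD, cut at about 29% in these data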
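Material: human MC4R-expressing U2OS cells. Probe or stimulus: Melanotan II challenge. Dosing: 6.5 µM single dose. Times: 30-min compound, 1-h challenge, 1-h detection, room temperature. Technique: TR-FRET with Eu-cAMP and labeled anti-cAMP, 671 nm. Replication: singlicate.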
CSC inhib: cancer stem cell viability inhibitors, primary screen, luminescence; cancer stem cell-like cells viability; inhibition, % at 7.5 µM; actives 1.1% (n = 300,000); AID 2717, 2010; in the data active = inhibition above about 75%; inconclusive = no clear call, values can overlap the other calls; tested in HMLE shEcad cells
cAMP nonselect: nonselective cAMP signaling inhibitors, parental cells, counter-screen for MC4R biased antagonist project, cell-based, TR-FRET, U2OS, forskolin, triplicate; inhibition, % at 6.5 µM; actives 26% (n = 1,600); AID 602193, 2012; shares compounds with MC4R antag cAMP; LANCE TR-FRET;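 active = mean inhibition over triplicates above the low-control well mean plus 3 SD, set per campaign, cut at about 13% in these data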;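 note: signal is single emission at 671 nm which falls as cellular cAMP rises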
MC4R antag conf: MC4R cAMP antagonists, retest, confirmation, cell-based, TR-FRET; shares compounds with MC4R antag cAMP; MC4R-expressing cells, MTII-stimulated cAMP; inhibition, % at 6.5 µM; actives 27% (n = 1,600); AID 602195, 2012; in the data active = inhibition above about 29%
Of the large screens only hits and unclear results are named; the others gave an inactive call (follow-up assays come after a bar, where shown). An excerpt weighted towards active compounds, which were near 3.8% of everything screened.

O=C(Cn1ncc(Cl)c(Cl)c1=O)Nc1ccc2c(c1)OCO2	MC4R antag cAMP 36.6 (no result: TMEM16A inh, CSC inhib) | cAMP nonselect 28.3 | MC4R antag conf 66.1
COc1ccc(S(=O)(=O)N2CCN(C)CC2)cc1NC(=O)c1ccccc1	none
CCOc1ccc(-c2cc(C(=O)NCc3cc(OC)cc(OC)c3)[nH]n2)c(C)c1	none (no result: TMEM16A inh, Beta cell apopt, ANO1 activ, CSC inhib)
CC(C)c1ccc(Nc2nnc(SC3CCOC3=O)s2)cc1 (stereo unspecified)	MC4R antag cAMP 31 | cAMP nonselect 41 | MC4R antag conf 33
COc1cccc(CNC(=O)C2CCCN(C(=O)c3ccc(Cl)cc3)C2)c1 (stereo unspecified)	none (no result: TMEM16A inh, Beta cell apopt, CSC inhib)
O=C(CN1C(=O)NC(Cc2ccccc2)C1=O)Nc1ccc(F)c(Cl)c1 (stereo unspecified)	none (no result: TMEM16A inh, CSC inhib)
Cc1ccc(S(=O)(=O)N(C)c2ccc(OC(=O)c3cccs3)cc2)cc1C	none (no result: TMEM16A inh)
C=C(C)C1CC=C(C)/C(=N/NC(=O)COc2ccccc2Cl)C1 (stereo unspecified)	MC4R antag cAMP 33.5 | cAMP nonselect inactive | MC4R antag conf inactive
Cc1cnc(C(=O)NNC(=O)c2ccc(Br)cc2)cn1	none
COc1ccccc1C(CNC(=O)c1cccc(S(=O)(=O)NCc2ccccc2)c1)N(C)C (stereo unspecified)	none
C#CC(=O)N(c1cc(OC)ccc1OC)C(C(=O)NC1CCCC1)c1cccs1 (stereo unspecified)	MC4R barr agon 16, MC4R antag cAMP 33 | cAMP nonselect inactive | MC4R antag conf inactive
O=C(/C=C/c1ccco1)NC(=S)Nc1cc(-c2nc3ccccc3s2)ccc1Cl	MC4R antag cAMP 34 | cAMP nonselect inactive | MC4R antag conf inactive
CC(O)(c1ccc(F)c(F)c1)c1nc(-c2ccc(S(C)(=O)=O)cc2)cs1 (stereo unspecified)	none (no result: TMEM16A inh, Beta cell apopt, ANO1 activ, CSC inhib)
COc1ccc(OC)c(C2=Nn3c(nnc3-c3ccco3)SC2)c1	none
COc1ccc(NC(=O)C(=O)N/N=C/c2cccnc2)c(OC)c1	none
CC1(C(=O)O)CCCN(C(=O)C2(c3ccc(Cl)cc3)CCCC2)C1 (stereo unspecified)	none (no result: TMEM16A inh, Beta cell apopt, ANO1 activ, CSC inhib)
Clc1ccc(/C=N/N2CCN(Cc3ccccc3)CC2)cc1	none
Nc1nc(Cl)cc(N2CCCC2)n1	none
COc1ccccc1C(=O)NC(=S)N1CCc2ccccc21	MC4R antag cAMP 30 | cAMP nonselect inactive | MC4R antag conf inactive
COc1ccc(S(=O)(=O)N2CCC(C(=O)N[C@@H](C)C(=O)NC3CC3)CC2)cc1	none
O=C(Nc1cc(Br)ccc1O)c1cc(-c2ccc3c(c2)OCO3)on1	none
CC1CCCCN1S(=O)(=O)c1ccc(S(=O)(=O)N2CCN(C)CC2)cc1 (stereo unspecified)	none
COc1cc(-c2nnc(Sc3ccc(C(F)(F)F)cc3[N+](=O)[O-])o2)cc(OC)c1OC	MC4R antag cAMP 28.6 | cAMP nonselect inactive | MC4R antag conf inactive
CCCCC(CC)CN=C(N)NC(N)=NCCCCCCN=C(N)NC(N)=NCC(CC)CCCC (stereo unspecified)	Beta cell apopt 114, ANO1 activ -26, MC4R antag cAMP 69, CSC inhib 103 | cAMP nonselect 55 | MC4R antag conf 90
OC(COc1ccccc1)CN1CCOCC1 (stereo unspecified)	MC4R antag cAMP 29.8 | cAMP nonselect inactive | MC4R antag conf inactive
Cc1occc1C(=O)NNC(=O)CN1C(=O)NC2(CCCCC2)C1=O	none (no result: TMEM16A inh, Beta cell apopt, CSC inhib)
O=C(O)c1ccc2c(c1)SC1=NS(=O)(=O)CCN12	MC4R antag cAMP 28.9 | cAMP nonselect 20.3 | MC4R antag conf inactive
CCOc1ccc(N2C(=O)CN(C)C2=S)cc1	none
COc1ccc(OC)c(NC(=O)CCN2C(=O)c3cccc([N+](=O)[O-])c3C2=O)c1	MC4R antag cAMP 41.5 (no result: Beta cell apopt) | cAMP nonselect inactive | MC4R antag conf inactive
COc1ccc(Oc2c(Cl)cnn(-c3ccc(C)cc3)c2=O)cc1	MC4R antag cAMP 59 | cAMP nonselect 36 | MC4R antag conf 82
c1ccc(-c2nnc(OCc3cccnc3)c3ccccc23)cc1	MC4R antag cAMP 28.6 | cAMP nonselect inactive | MC4R antag conf inactive
O=C(Nc1ccccc1)N1CCc2c([nH]c3ccccc23)C1C(F)(F)F (stereo unspecified)	MC4R antag cAMP 35.0 | cAMP nonselect inactive | MC4R antag conf inactive
CC1=NOC(=O)/C1=C\c1ccc(-c2ccccc2Br)o1	MC4R antag cAMP 62 (no result: TMEM16A inh, Beta cell apopt, CSC inhib) | cAMP nonselect inactive | MC4R antag conf inactive
COC(=O)C=C1CCC2C3CCC4=CC(=O)C(Br)CC4(C)C3C(=O)CC12C (stereo unspecified)	MC4R antag cAMP 31 (no result: TMEM16A inh, Beta cell apopt, CSC inhib) | cAMP nonselect inactive | MC4R antag conf inactive
C=CCc1cccc2cc(C(=O)N3CCN(C(=O)c4ccccc4)CC3)c(=O)oc12	MC4R antag cAMP 30.2 (no result: CSC inhib) | cAMP nonselect inactive | MC4R antag conf inactive
O=C1NC2(CCCCC2)C(=O)N1CC(=O)N1CCc2ccccc21	none (no result: TMEM16A inh)
CCC(Sc1nc2n[nH]c(C)c2c(=N)n1-c1ccc(C)c(Cl)c1)C(=O)N1CCOCC1 (stereo unspecified)	MC4R antag cAMP 29 | cAMP nonselect inactive | MC4R antag conf 35
O=C(N/N=C/c1ccc[nH]1)c1ccccc1OCc1ccc(F)cc1	none
CCCCN(C(=O)CSCC(=O)Nc1ccc(C)cc1)c1c(N)n(CCCC)c(=O)[nH]c1=O	none
COC(=O)c1cc([N+](=O)[O-])c(-n2ccnc2)c([N+](=O)[O-])c1	MC4R antag cAMP 31 | cAMP nonselect inactive | MC4R antag conf inactive
CN(/N=C/c1cc(Cl)cc(Cl)c1O)c1c(Cl)cccc1[N+](=O)[O-]	MC4R antag cAMP 29.7 | cAMP nonselect inactive | MC4R antag conf inactive
